Rad51 HR inh – human RAD51 strand exchange inhibitors, primary screen, biochemical, fluorescence | hRad51 DNA strand exchange, fluorescence dequenching | AID 1385, 2008 | DNA repair protein RAD51 homolog 1 (Homo sapiens), Q06609 | 200,000 tested, 0.085% active | inhibition, % at 10 µM;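 active = inhibition above 40% at the single screening dose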;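 also: 0% = DMSO control wells and 100% = blanks with heterologous ssDNA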
Target sequence (Q06609 whole entry, looked up): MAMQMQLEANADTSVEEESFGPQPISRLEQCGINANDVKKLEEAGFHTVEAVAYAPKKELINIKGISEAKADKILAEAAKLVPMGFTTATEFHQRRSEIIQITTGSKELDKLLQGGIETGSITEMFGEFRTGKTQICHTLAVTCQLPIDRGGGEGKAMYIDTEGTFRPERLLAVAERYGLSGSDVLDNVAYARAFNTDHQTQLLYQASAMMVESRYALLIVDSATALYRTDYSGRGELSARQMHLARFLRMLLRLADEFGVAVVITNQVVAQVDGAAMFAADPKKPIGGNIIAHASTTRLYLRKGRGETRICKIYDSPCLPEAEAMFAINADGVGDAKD
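Material: Human Rad51 nucleoprotein filaments preassembled on unlabelled ssDNA | Also added: Labelled 47-mer dsDNA for strand exchange | Dosing: Single dose, 10 µM final compound | Schedule: 30-min compound preincubation and 15-min exchange, both room temperature | Technique: Fluorescence dequenching at 485/520 nm | Measure: Percent inhibition relative to plate controls and blanks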
FLuc act counter – FLuc activators, initial screening, artefact control for FLuc-dependent activation tests, biochemical, ATPlite luminescence | ATPlite luciferase biochemical, 10 min; 0 = ATP-free wells, 1 = DMSO control | 200,000 tested, under 10 active | AID 1027, 2008 | activation factor at 10 µM;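 active = luciferase activation factor, scaled between plate controls, of at least 2 with compound at 10 µM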
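Material: Luciferase/luciferin reagent mix | Doses: Test compounds dosed from 2 mM stocks in 100% DMSO | Timing: 10 min incubation after luciferase reagent addition, room temperature | Measured by: Luminescence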
FLuc inh counter – firefly luciferase enzyme inhibitors, primary screen, artefact control for luciferase-based inhibitor screens, biochemical, luminescence, ATPLite; 10 min; 200,000 tested, 1.5% active; Luciferin 4-monooxygenase (Photinus pyralis), P08659; AID 1006, 2008; inhibition, % at 10 µM;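 active = inhibition above about 50% when tested at 10 µM, limit read from the data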
STAT1 activator – STAT1 signaling activators, primary screen, cell-based, HTS, luciferase reporter; activation (% of control), % at 5.5 µM; 200,000 tested, 2.6% active; NIH 3T3 STAT1-luciferase reporter, IFN-gamma, luminescence; 100% = IFN-gamma alone, no compound;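 active = activation above the screen-wide mean activation plus 3 SD, cut at about 130% in these data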;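 also: raw ratio to IFN-gamma control signal so 100% means no change and 0% no light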
APP 5'UTR act – activators of APP 5'UTR luciferase reporter, primary screen, SH-SY5Y cells; SH-SY5Y APP 5'UTR luciferase reporter, luminescence; zero percent = DMSO vehicle wells; activation, % at 2 µM; 190,000 tested, 1% active;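 active = activation above a set limit, based on mean plus 3 SD of controls, cut at about 140% in these data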
NF-kB neuron act – activators of NF-kB expression in neurons, primary screen, cell-based, HTS | human neuronal cells, NF-kB reporter expression; hits give high values | fold change at 12.5 µM | 190,000 tested, 1.6% active | AID 1239, 2008; in the data active = fold change above about 3.3
* hit, by the source's call; x = no result given. Rows were chosen to be rich in hits. Some 3.9% of all compounds tested hit in one or more screens of this group.

SMILES	Rad51 HR inh	FLuc act counter	FLuc inh counter	STAT1 activator	APP 5'UTR act	NF-kB neuron act
c1ccc(C(Cc2nc(-c3cccnc3)no2)c2ccccc2)cc1	1	1	-4	98	-7	0.92
N/C(=N\OC(=O)CCC1CCCCC1)c1cccnc1	-2	0.4	63*	109	17	1.7
Cn1nnc2cc(C(=O)Nc3ccc(Cl)cc3)ccc21	-1	1	0	132*	42	1.5
Cn1c(=N)n(CC(=O)c2cccs2)c2ccccc21	-9	1	0	134*	160*	3.9*
CNC(=O)NC(=O)C(C)OC(=O)c1c2c(nc3ccccc13)/C(=C/c1cccs1)CC2 (stereo not drawn)	-20	0.9	10	130*	18	1.1
Cc1ccc2nc(-c3cccc(S(=O)(=O)N(C)C)c3)cn2c1	8	0.7	33	136*	69	2.4
NS(=O)(=O)c1ccc(N=Nc2c(O)ccc3ccccc23)cc1	x	1	-2	132*	-9	0.96
O=c1oc(-c2cccs2)nc2sc3c(c12)CCCC3	-8	0.7	35	107	38	2.8
O=Cc1cc(N=Nc2cccc(C(=O)O)c2)ccc1O	47*	1	-2	79	33	2.3
CCCOc1ccc(-c2cnc(N)s2)cc1	1	0.7	35	133*	88	2.2
CCOC(=O)c1cn(-c2c(C)n(C)n(-c3ccccc3)c2=O)c2c(F)c(F)c(F)cc2c1=O	7	x	x	x	x	x
CCCCOc1ccc(C(=O)Nc2ccc3c(c2)OCO3)cc1	3	0.9	14	112	45	1.5
COc1ccccc1N1CCN(/N=C/C=C\c2ccco2)CC1	7	0.8	20	137*	73	4*
C/C(CCN1CCCCc2nc(C)c(C)cc21)=N\O[C@H](C)c1cn([C@H](CO)Cc2ccccc2)nn1	x	1.1	-8	104	5	0.77
CCOC(=O)c1sc2nc(NC(=O)C3CC3)sc2c1C	-2	1	-2	110	14	1.5
Cc1ccc(NC(=O)c2csc(-c3ccccc3)c2C)cc1	-7	0.1	85*	43	216*	0.78
O=C(CSc1nc2ccc(Cl)cc2[nH]1)c1cccs1	-3	x	x	x	x	x
CC(C)C(=O)Nc1ccccc1C(=O)OCC(=O)c1ccc2c(c1)OCCO2	-8	0.4	62*	139*	31	0.85
CCOC(=O)C1CCN(CC(=O)Nc2c(C(=O)OC)n(C)c3cccc(C)c23)CC1	69*	1	-3	96	9	0.77
COc1ccc(CNC(=O)N[C@H](C(=O)O)C(C)C)cc1OC	-26	x	x	x	-8	x
O=c1[nH]c(/C=C2\C=Nc3ccccc32)c(O)n1Cc1ccccc1F	-7	1.1	-5	97	-63	6.9*
Cc1cc(/C=C\c2ccccc2)nc2ccccc12	-1	0.3	68*	143*	130	1.3
Cc1ccc(N=Nc2c(C)[nH]n(C(N)=S)c2=O)cc1C	4	0.7	33	113	96	4.8*
O=C(c1cc(C2CC2)nc2ccccc12)N1N=C(C(F)F)CC1(O)C(F)F (stereo not drawn)	1	1	-2	106	9	0.97
Cc1nc(-c2ccccc2)sc1C(N)=O	-5	1	2	101	17	1.2
SMILES	Rad51 HR inh	FLuc act counter	FLuc inh counter	STAT1 activator	APP 5'UTR act	NF-kB neuron act
CCCC[C@@H]1CCCO[C@@](C(=O)NCc2ccc(C)o2)(C(F)(F)F)C1	-2	x	x	x	x	x
COc1ccc(-n2ncc3c(NCc4cccs4)ncnc32)cc1	7	1	2	150*	101	3.1
COc1cc2c(cc1OC)C(C)N(C(=S)NC(=O)c1ccccc1)CC2 (stereo not drawn)	4	1	-4	82	-8	0.78
O=C(NCCc1ccccn1)c1ccc(OC(F)F)cc1	13	0.3	65*	122	99	3.3
C=CCOc1c(CNc2cccc(C(=O)O)c2)cccc1OC	7	1	1	145*	56	1.9
O=C(NC1=NCCS1)c1ccc(N2CCCC2=O)cc1	7	1	5	107	-4	1.3
N/C(=N\OCc1ccc([N+](=O)[O-])cc1)c1ccncc1	8	0.5	55*	115	42	2
CCOc1ccc(-c2ccc(SCC)nn2)cc1	-4	0.1	86*	78	167*	5*
CN(C)c1ccc(NC(=O)c2sc(SCC(=O)Nc3nccs3)nc2N)cc1	3	0.5	55*	108	77	0.88
O=C(CSc1ccc(F)cc1)NCCSc1ccccc1	1	1	0	101	30	1.5
CC(C(=O)Nc1ccccc1Br)c1ccc([N+](=O)[O-])cc1 (stereo not drawn)	9	1	-2	85	7	1
C[C@H]1CC[C@@]2(O[C@@H](CCO)C[C@H](O)[C@H]2O)O1	-8	x	x	x	x	x
CCOc1ccc(NC(=O)Nc2ccc(NC(C)=O)cc2)cc1	24	1.1	-5	99	1	1.1
Cc1cc(OCc2ccc(C(=O)NN=C3CCCC3)cc2)ccc1Cl	11	1	-5	130*	-20	1.3
Cc1nc(NCC2CCCO2)c2nnn(Cc3c(F)cccc3Cl)c2n1 (stereo not drawn)	1	1	-4	100	7	1.3
Cc1ccc(NC(=O)c2cccs2)cc1	x	0.7	32	131*	75	2.9
COc1ccc(/C=C/CN2CCCC(CCC(=O)NCc3ccc(F)c(F)c3)C2)cc1 (stereo not drawn)	-2	1	-4	106	-27	0.93
Cc1cccc2sc(N(CCN(C)C)C(=O)/C=C/c3cccs3)nc12	-2	1.1	-9	99	-1	1.4
C[C@H](NC(=O)CCC1CCC(=O)N1)c1ccccc1 (stereo partly drawn)	-2	x	x	x	x	x
CCCc1nc2ccccc2c(=O)n1CC(=O)c1ccccc1	x	1	-3	96	8	1.1
CCC(=O)c1ccc(/C=C/c2nc3ccccc3n2C)o1	-5	0.2	79*	112	125	4.8*
CCOC(=O)/C(C#N)=C/c1ccc(N2CCN(C)CC2)cc1	0	0.9	8	104	-22	1.1
Brc1ccc(Nc2nc(-c3cccnc3)cs2)cc1	5	0.9	12	131*	47	1.1
